Shown are actives, neighbours in structure and some others; about 1% of the full set was active somewhere.
LYPLA1 inh – blocks human lysophospholipase 1, a PME1 counter-screen | O75608 | recombinant LYPLA1, FP-Rh probe fluorescence polarization | inhibition, % at 5.9 µM | hit rate 0.16% among 320,000;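 active means inhibition above the mean of all tested compounds plus 3 SD, set per campaign, cut at about 14% in these data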;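 further: inhibitors block serine hydrolase probe labeling of LYPLA1 so polarization falls; 0% = enzyme with DMSO and 100% = wells lacking LYPLA1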
Target sequence (O75608 whole entry, looked up): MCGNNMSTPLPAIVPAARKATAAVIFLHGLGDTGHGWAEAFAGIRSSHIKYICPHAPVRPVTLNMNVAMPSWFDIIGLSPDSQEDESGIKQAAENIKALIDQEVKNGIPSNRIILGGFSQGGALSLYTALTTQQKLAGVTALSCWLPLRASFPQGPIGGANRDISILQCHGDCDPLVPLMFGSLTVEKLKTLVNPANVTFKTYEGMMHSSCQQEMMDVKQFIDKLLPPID
Fam108B inh – blocks mouse Fam108B hydrolase in RBBP9 counter-screen; recombinant Fam108B, FP-Rh probe fluorescence polarization; inhibition, % at 9.51 µM; hit rate 0.33% among 300,000;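 active means inhibition above the screen mean inhibition plus 3 SD, computed separately per campaign, cut at about 18% in these data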;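 further: inhibitors lower polarization as less probe binds the enzyme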
proCasp3 act – activators of human procaspase-3 | P42574 | recombinant procaspase-3 D3A, Ac-DEVD-pNA absorbance 405 nm | activation, % at 8.5 µM | hit rate 0.11% among 330,000;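 active means activation above the mean of all tested compounds plus 3 SD, cut at about 21% in these data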;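 further: 0% = DMSO alone and 100% = DMSO wells spiked with extra 5 µM PC-3 D3A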
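System: Procaspase-3 D3A mutant. Medium: Zinc-free 300 mM NaCl, 50 mM HEPES, 0.01% Triton X-100. Schedule: 1 h preincubation plus 2 h reaction at 25 °C. Measured by: 405 nm absorbance of p-nitroaniline, reads at 0 and 120 min. Read-out: percent activation relative to control range.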
LYPLA2 counter – counter-screen for PME1 inhibitors: inhibitors of human LYPLA2; O95372; recombinant LYPLA2, FP-Rh probe fluorescence polarization; inhibition, % at 5.9 µM; hit rate 0.38% among 320,000; AID 2177;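 active means inhibition above the screen-wide mean plus 3 SD, limit set per campaign, cut at about 26% in these data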;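 further: 0% = LYPLA2 with DMSO and 100% = wells lacking LYPLA2 enzyme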
Target sequence (O95372 whole entry, looked up): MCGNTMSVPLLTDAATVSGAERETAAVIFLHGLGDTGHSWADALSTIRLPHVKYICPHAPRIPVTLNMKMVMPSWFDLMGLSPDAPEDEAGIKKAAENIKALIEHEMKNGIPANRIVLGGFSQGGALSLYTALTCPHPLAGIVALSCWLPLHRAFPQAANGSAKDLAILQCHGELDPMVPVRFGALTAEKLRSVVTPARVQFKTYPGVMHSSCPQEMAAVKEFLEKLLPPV
PME-1 primary – PME-1 (human) inhibition. recombinant PME-1, FP-Rh probe fluorescence polarization. inhibition, % at 5.9 µM. hit rate 0.53% among 320,000. AID 2130;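 active means inhibition above the campaign mean of all compounds plus 3 SD, cut at about 26% in these data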;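 further: competitive labeling of PME-1 active site by serine hydrolase directed probe; 0% = PME-1 with DMSO and 100% = wells lacking PME-1 enzyme; inhibitors block probe labeling so polarization falls and inhibition rises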
procasp7 counter – counter-screen for procaspase-3 activators: activators of human procaspase-7; recombinant procaspase-7, Ac-DEVD-pNA absorbance 405 nm; D23A/D198A/D206A triple mutant, cannot self-cleave; scale: DMSO 0, 5 µM enzyme 100; hit rate 0.093% among 330,000; activation, % at 8.5 µM; P55210;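 active means percent activation above the screen-wide mean plus 3 SD, cut at about 25% in these data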
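Detection: p-Nitroaniline absorbance at 405 nm, read at 0 and 120 min; system: Uncleavable procaspase-7 mutant enzyme; evaluation: % activation from two-timepoint absorbance difference, scaled to controls; times: 1 h enzyme–compound preincubation and 2 h substrate reaction, both 25 °C; buffer or medium: Zinc-free HEPES pH 7.4 with 300 mM NaCl, 0.01% Triton X-100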
Active calls of the source: *; · = no result shown.

SMILES	LYPLA1 inh	Fam108B inh	proCasp3 act	LYPLA2 counter	PME-1 primary	procasp7 counter
COc1ccc2c(Cl)c(C(=O)N/N=C/c3ccc4c(c3)OCO4)sc2c1	-6	-17	5	-5	-3	0
CCO[C@@H]1OC(C(=O)N2CCN(Cc3ccccc3)CC2)=C[C@H](c2cn(C(C)=O)c3ccccc23)[C@H]1CCCO	-1	4	6	4	71*	2
CCOc1ccc(NC(=O)CN(C)C(=O)C2CCCC2)cc1OCC	-2	5	-1	-1	4	-12
COC(=O)/C(=N/Nc1ccccc1OC)N1CCCc2ccccc21	-4	-1	-4	-7	-3	-11
FC(F)(F)c1cccc(NC(=S)NNC(=S)Nc2cccc(C(F)(F)F)c2)c1	-21	13	-9	-21	33*	-10
CC1(OC(=O)c2ccc(Cl)nc2)C(=O)C=C2C=C(C3CC3)OC=C2C1=O (stereo not given)	21*	20*	4	21	25	-2
Cc1occc1C(=O)NNC(=O)c1ccc(Br)o1	2	-5	6	-3	-1	-7
O=C1OCCN1C(=O)[C@H]1[C@H](c2ccc(F)cc2)C(c2cccc(Cl)c2)=NN1c1ccc(Br)cc1	·	·	19	·	·	15
COc1ccc(S(=O)(=O)N2CCCCCC2)cc1C(=O)NCCOc1ccc(C)cc1	-1	-2	-6	4	28*	13
CC(C)(C)c1ccc(OCc2ccc(C(=O)N/N=C/c3ccc(O)c(O)c3)cc2)cc1	-11	27*	1	0	17	7
Oc1ccc(/C=C/c2ccc3cccc(O)c3n2)cc1Br	-4	8	1	-4	31*	2
N#Cc1c(N)sc(=S)c2c1CCN(Cc1ccccc1)C2	18*	27*	-15	27*	32*	-19
O=C(NCCc1ccccc1)c1ccc2nc(-c3ccco3)c(-c3ccco3)nc2c1	-7	11	-19	12	30*	-22
COc1cc(/C=N/NC(=O)C(Cc2c[nH]c3ccccc23)NC(=O)OCc2ccccc2)cc([N+](=O)[O-])c1O (stereo not given)	-4	13	-16	0	29*	8
Cc1nc(SCC(=O)NC2CC2)c2c(C)c(C)sc2n1	0	1	30*	1	3	7
CCn1c(=O)c2cc(C(=O)Nc3ccc(OC)cc3OC)sc2c2ccccc21	3	-1	-13	0	32*	7
CCCCC1CCC(C(=O)NCC(c2ccco2)N2CCOCC2)CC1 (stereo not given)	4	4	9	2	-3	3
O=C(COC(=O)c1ccccc1Br)Nc1cc(S(=O)(=O)N2CCOCC2)ccc1N1CCCC1	4	4	-6	6	54*	-3
COc1ccc(CNS(=O)(=O)c2ccc(-n3cnnn3)c(OC)c2)cc1	4	0	-1	1	-7	4
Cc1ccc(C(=O)NCC(=O)OC(C)C(=O)NCCC2=CCCCC2)cc1C (stereo not given)	1	11	3	9	0	2
CCO[C@@H]1OC(C(=O)N2CCCCCCC2)=C[C@H](c2ccc(C(F)(F)F)cc2)[C@H]1CCCO	-3	-6	-4	-2	0	-1
CSCCC(NC(=O)COc1ccccc1)C(=O)N1CCCC(C(F)(F)F)C1 (stereo not given)	3	1	5	1	1	-5
Oc1ccc(/C=N/Nc2ccc(C(F)(F)F)cn2)c(O)c1	-6	8	-17	-1	37*	-4
CCOC(=O)c1sc(N)c(C(=O)Nc2ccccc2OC)c1C	0	3	-17	3	29*	-14
Nc1ccc(Nc2nc3ccccc3[nH]2)cc1	-8	17	-7	5	40*	-6
O=C(CCCn1cc([N+](=O)[O-])cn1)Nc1cccnc1	-2	2	7	4	-2	2
Cc1ccc(S(=O)(=O)N(C)c2ccc(OCC(=O)N3CCCCC3)cc2)cc1	1	1	4	5	9	1
CCOC(=O)c1sc(N)c(C(=O)OC)c1C	6	-1	2	6	2	4
Cc1ccc(N2N=C(c3ccc(F)cc3)CC2c2ccco2)cc1 (stereo not given)	-1	-4	-13	-5	-8	-8

Compound activity as filed in PubChem BioAssay.
